High-throughput results from PubChem.
The list is not random: actives were taken first. Their share in the collection is about 9.6%.
PMI act – phosphomannose isomerase (human) activation; 190,000 tested, 0.005% active; purified human PMI, coupled resazurin fluorescence, 20 min; active compounds read high; 1 = vehicle control, 0 substrate-free wells; AID 1214; P34949; activation factor at 20 µM;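 active = activation factor of 2 or more at 20 µM, relative to plate controls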
Target sequence (P34949 whole entry, looked up): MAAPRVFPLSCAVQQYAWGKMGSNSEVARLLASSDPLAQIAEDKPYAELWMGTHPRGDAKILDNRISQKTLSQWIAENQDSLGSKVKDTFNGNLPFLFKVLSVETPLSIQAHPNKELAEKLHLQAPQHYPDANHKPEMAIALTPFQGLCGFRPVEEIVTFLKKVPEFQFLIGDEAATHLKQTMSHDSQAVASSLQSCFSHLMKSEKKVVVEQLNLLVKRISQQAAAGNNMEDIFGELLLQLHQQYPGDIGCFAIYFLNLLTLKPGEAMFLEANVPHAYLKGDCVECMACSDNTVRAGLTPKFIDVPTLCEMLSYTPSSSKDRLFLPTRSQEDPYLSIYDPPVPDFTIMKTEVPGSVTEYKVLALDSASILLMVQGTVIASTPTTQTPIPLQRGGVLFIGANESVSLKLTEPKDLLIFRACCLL
bCat KO growth – beta-catenin-lacking colon tumor cell growth suppression; HCT116 beta-catenin knockout viability, CellTiter-Glo, 60 h; active compounds read low; viability, % at 10 µM; 140,000 tested, 1.5% active;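 active = viability at or under a set limit, the compound median less 4 SD, cut at about 6% in these data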;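 note: 0% = Hyamine 1622 control at 20 µM and 100% = untreated cell control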
PMI act hi M6P – activators of human phosphomannose isomerase at near-saturating mannose 6-phosphate; activation factor at 20 µM; 190,000 tested, 0.34% active; coupled PMI enzyme assay, resazurin fluorescence, 20 min; active compounds read high; 1 = untreated enzyme, 0 = substrate-free blank; P34949;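 active = activation factor of 2 or more at 20 µM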
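Test system: human PMI in coupled enzyme assay; Input: PMI at 15 ng/mL final; Medium: HEPES buffer, pH 7.4; Schedule: 20 min incubation at room temperature; Technique: resorufin fluorescence at Ex 544/Em 590 nm; Compound: 20 µM single dose; Probe or stimulus: Near-saturating mannose-6-phosphate, 1.0 mM.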
Lmaj promast – reduces viability of Leishmania major promastigotes; resazurin fluorescence viability; inhibition, % at 10 µM; 200,000 tested, 9% active; in the data active = inhibition above about 50%;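 note: promastigotes grown with compound for 44 hours at 28 °C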
PTEN del growth – PTEN-deleted cell growth suppression. HCT116 PTEN-null viability, CellTiter-Glo, 60 h; active compounds read low. viability, % at 10 µM. 140,000 tested, 1.2% active. AID 827;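 active = viability at or below a set limit, 4 SD under the median of all tested compounds, cut at about 3.7% in these data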;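 note: PTEN knockout HCT116 line with beta catenin targeted HCT116 as companion control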
Active calls of the source: *; . = no result given.

SMILES	PMI act	bCat KO growth	PMI act hi M6P	Lmaj promast	PTEN del growth
Cc1ccc(C)c(N2CCN(C(=O)CCCN3C(=S)NC(C)(C)CC3C)CC2)c1 (stereo not drawn)	1	23.5	1.2	44.8	40.0
C=CCSc1nc2ccccc2n1C(=O)/C=C/c1cc(OC)c(OC)c(OC)c1	0.8	3.1*	0.8	5.3	2.4*
CC(=O)NC(c1ccccc1)c1cc([N+](=O)[O-])c2cccnc2c1O (stereo not drawn)	0.7	.	0.4	-2.5	.
Cc1cc(C)n(-c2nnc(C)n2/N=C/c2ccccc2OCc2ccccc2Cl)n1	1	26.5	1	29.0	33.0
CC(=O)Nc1ccc(NC(=O)C2CC(=O)N(c3ccccc3Cl)C2)cc1 (stereo not drawn)	0.9	.	0.9	-0.2	.
OCCN1CCN(CCCN2c3ccccc3Sc3ccc(C(F)(F)F)cc32)CC1	1.2	1.7*	1.2	86.7*	1.5*
Cc1ccc(S(=O)(=O)N2CCN(C3CC(=O)N(Cc4ccccc4)C3=O)CC2)cc1C (stereo not drawn)	0.9	73.7	0.9	92.7*	83.3
CCOc1cc2[nH]c(=S)n(CCC(=O)NCc3ccco3)c(=O)c2cc1OCC	0.9	.	0.9	-8.0	.
O=C(CCc1ccccc1)NC(c1cccs1)c1cc(Cl)c2cccnc2c1O (stereo not drawn)	1.1	.	0.9	98.8*	.
COc1ccc(/C=N/NC(=O)CCSc2nc3ccccc3s2)cc1OC	0.9	87.6	0.9	13.1	81.5
CC1(C)CC(=O)C2=C(C1)N(c1ccc(Cl)cc1)C(=O)C2(O)C(F)(F)F (stereo not drawn)	1.1	83.3	1	-7.2	86.6
Cc1cccc(NCCC#N)c1	0.8	101.5	0.8	-6.0	95.3
CCN1CCN(CC(=O)Nc2sc3c(c2C#N)CCC(C)C3)CC1 (stereo not drawn)	0.9	1.4*	0.9	100.4*	1.5*
CCc1ccc2oc(-c3ccc(OC)cc3)cc(=Nc3cccc(C(=O)O)c3)c2c1	1	.	0.8	0.3	.
O=C(O)c1ccc(/C=C/c2ccc3cccc(O)c3n2)cc1	0.9	.	0.6	3.5	.
COc1cc(-c2cc(C(=O)Nc3ccccc3N3CCOCC3)c3ccccc3n2)cc(OC)c1OC	0.9	.	0.8	60.6*	.
CC(=O)CSc1nc2ccc(Nc3nc(N4CCOCC4)nc(N4CCOCC4)n3)cc2s1	0.8	8.1	0.9	64.4*	6.2
COc1ccc(/C=C/CN2CCCC(CCC(=O)NCc3ccc(F)c(F)c3)C2)cc1 (stereo not drawn)	0.9	.	0.9	80.7*	.
CCn1c(SCC(=O)Nc2nccs2)nnc1-c1ccc(S(=O)(=O)N2CCCCC2)cc1	0.8	82.8	0.9	56.0*	77.8
C/C(=N/Nc1ccc(C)cc1)C1(C)N(O)C(C)(C)C(c2ccco2)=[N+]1[O-] (stereo not drawn)	1.9	.	2.7*	1.5	.
CC(C)c1ccc(S(=O)(=O)/N=C2/C=C(Sc3ncn[nH]3)C(=O)c3ccccc32)cc1	0	2.1*	0.2	99.0*	11.1
COc1ccccc1N1CCN(C(c2ccccc2)c2nnnn2CCc2ccccc2)CC1 (stereo not drawn)	1.3	59.0	1.3	64.2*	64.6
N=C1C(c2nc3ccccc3c(=O)[nH]2)=C(O)CN1CCO	0.9	85.0	0.9	25.7	90.6
CCOCCN1CCN(c2c(C)c(C)nc3cc(-c4cc(OC)cc(OC)c4)nn23)CC1	0.8	32.7	0.9	82.8*	37.8
COc1cc(NC(=O)COC(=O)/C=C/c2ccccc2Cl)cc(OC)c1	0.9	95.6	0.9	36.9	100.3
SMILES	PMI act	bCat KO growth	PMI act hi M6P	Lmaj promast	PTEN del growth
O=C(Nc1cccc(NC(=O)c2ccco2)c1)c1ccc2c(c1)OCCO2	0.8	.	0.9	51.3*	.
COc1ccc2c(-c3ccccc3)cc(SC(C)C(N)=O)nc2c1 (stereo not drawn)	1.6	.	1.9	80.8*	.
CCOC(=O)C1CCCN(CCC(C)c2ccccc2)C1 (stereo not drawn)	0.8	103.1	0.9	77.8*	105.4
C/C(=N\N=C\c1ccccc1)c1nnn(-c2nonc2N)c1C	1	90.8	1	1.5	94.0
COc1ccc(-c2cc(C(F)F)n3ncc(C(=O)N4CCSCC4)c3n2)cc1	0.9	77.8	0.9	48.1	83.5
CC(=O)Nc1cccc(C(=O)/C=C/c2ccco2)c1	0.8	18.0	0.7	-2.6	21.8
CCCCC(=O)Nc1nc(C)c(-c2csc(Nc3cc(OC)ccc3OC)n2)s1	1	50.0	0.8	73.1*	45.9
Cc1ccc(Cn2ncc3c(N4CCN(Cc5ccc(Cl)cc5)CC4)ncnc32)cc1	1.2	26.0	1.3	68.9*	25.3
CC(C)CC(=O)NC(=S)Nc1ccc(S(=O)(=O)NC(C)(C)C)cc1	0.9	90.1	0.9	62.2*	80.0
CCC(=O)Nc1ccc(/C(C)=N\NC(=O)c2ccc(OC)cc2)cc1	1.1	91.2	1.1	-9.4	97.0
O=S(=O)(c1ccc2ccccc2c1)N1CCCCCC1	.	.	.	-6.0	.
Cc1cc(NC(=O)COC(=O)c2ccco2)no1	1	.	1	0.0	.
Cc1c(C(=O)N2CCc3ccccc32)oc2ccccc12	0.9	77.7	1	81.2*	88.4
Clc1ccc(SCCCCN2CCNCC2)cc1	1.1	56.7	1.2	100.2*	72.5
COc1ccc(NS(=O)(=O)c2ccc(N3CCCC3)c(NC(=S)Nc3ccc(SC(F)F)cc3)c2)cc1	0.4	65.6	0.8	86.5*	64.9
CCOC(=O)c1ccc(-n2c(C)ccc2C)cc1	1.1	19.4	1	-3.8	14.7
COc1ccc(CCN2C(=O)C(Oc3ccccc3)C2c2ccc3c(c2)OCO3)cc1 (stereo not drawn)	0.9	92.5	1	-3.1	93.8
NC(=O)[C@@H]1CCCNc2c(I)cc([N+](=O)[O-])cc2C(=O)N[C@@H](CO)C(=O)NCC(=O)N1	1.1	89.5	1.1	-4.3	93.5
O=C(NC(=S)Nc1nc2c(s1)CCCC2)c1ccc(C(=O)c2ccccc2)cc1	0.9	72.5	0.9	75.8*	67.3
Cc1cc(C)nc(NS(=O)(=O)c2ccc(NC(=O)c3cccs3)cc2)n1	1	80.8	1	-2.6	92.7
CCN(CCNC(=O)C1CCCN(Cc2nc(-c3ccc(OC)cc3)oc2C)C1)c1ccccc1 (stereo not drawn)	0.9	13.3	0.9	50.7*	13.3
OC(COc1ccccc1)CN1CCCCCC1 (stereo not drawn)	1.1	.	1.1	-1.5	.
CN1CCC(N(C)C(=S)NC(=O)c2cc(-c3cccc(Br)c3)nc3ccccc23)CC1	0.9	.	0.9	18.9	.
CCOc1cc(/C=C/c2ccc3cccc([N+](=O)[O-])c3n2)ccc1O	1	85.7	1.1	72.7*	82.5
COc1cccc(Nc2nnc(SCC(=O)Nc3sccc3C(N)=O)s2)c1	1	.	0.9	65.0*	.
Cc1cc(/C=N\NC(=O)CC(=O)NC2CCCCC2)c(C)n1-c1ccc(Cl)cc1	0.8	102.2	0.8	-4.5	88.1
Cc1ccc(-n2c(C)cc(C3=NNC(=NC4CC4)SC3)c2C)cc1C	0.9	61.2	1.1	87.1*	71.3
CCC(CC)N=C1NS(=O)(=O)c2cc([N+](=O)[O-])ccc21	1	.	1	98.5*	.
